Compound activity from PubChem.
TRPC6 inhibitor – mouse TRPC6 channel inhibitors, primary screen, cell-based, HEK293, membrane potential dye. Short transient receptor potential channel 6 (Mus musculus), Q61143. ACh-evoked depolarization; stronger effect = lower value. B-score at 10 µM. hit rate 1.1% among 310,000. AID 2553, 2010;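 active means B-score under library mean minus 3 SD, initial fluorescence not abnormally high, positive integrated signal ratio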;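 further: B-score derived from integrated fluorescence ratio over the kinetic read; more negative B-score means stronger inhibition of depolarization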
TRPC4 block – inhibitors of mouse TRPC4 channel, primary screen, Fluo4 calcium, HEK293 TRPC4beta/mu-opioid cells | DAMGO-evoked Fluo4 calcium flux; stronger effect = lower value | B-score at 10 µM | hit rate 0.39% among 300,000 | Short transient receptor potential channel 4 (Mus musculus), Q9QUQ5;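 active means B-score over 3 SD under the library average, no early fluorescence shift, positive overall ratio signal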
Target sequence (Q9QUQ5 whole entry, looked up): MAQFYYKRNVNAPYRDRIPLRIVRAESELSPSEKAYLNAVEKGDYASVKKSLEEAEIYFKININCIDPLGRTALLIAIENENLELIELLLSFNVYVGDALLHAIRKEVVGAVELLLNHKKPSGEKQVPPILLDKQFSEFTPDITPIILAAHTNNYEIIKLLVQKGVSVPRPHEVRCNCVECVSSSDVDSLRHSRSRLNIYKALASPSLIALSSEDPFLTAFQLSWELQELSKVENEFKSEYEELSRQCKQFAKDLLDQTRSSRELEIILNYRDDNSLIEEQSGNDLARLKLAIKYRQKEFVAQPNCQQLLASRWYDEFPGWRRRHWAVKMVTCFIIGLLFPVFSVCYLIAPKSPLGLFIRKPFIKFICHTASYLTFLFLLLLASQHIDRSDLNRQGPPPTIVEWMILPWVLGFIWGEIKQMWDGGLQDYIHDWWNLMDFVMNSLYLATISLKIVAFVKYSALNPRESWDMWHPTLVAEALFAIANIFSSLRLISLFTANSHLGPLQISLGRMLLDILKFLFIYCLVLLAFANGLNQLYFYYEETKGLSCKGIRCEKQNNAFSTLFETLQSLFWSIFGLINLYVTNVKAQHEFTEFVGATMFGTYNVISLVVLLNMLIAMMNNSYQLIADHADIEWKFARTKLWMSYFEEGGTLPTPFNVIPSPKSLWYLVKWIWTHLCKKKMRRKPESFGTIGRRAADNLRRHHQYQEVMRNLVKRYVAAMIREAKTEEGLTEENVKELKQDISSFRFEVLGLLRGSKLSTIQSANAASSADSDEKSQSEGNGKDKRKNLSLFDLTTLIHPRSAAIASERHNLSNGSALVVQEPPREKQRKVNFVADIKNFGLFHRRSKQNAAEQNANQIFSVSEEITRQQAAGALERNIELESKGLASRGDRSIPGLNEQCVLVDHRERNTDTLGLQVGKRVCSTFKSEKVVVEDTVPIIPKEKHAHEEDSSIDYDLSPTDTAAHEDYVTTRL
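Assay system: HEK293 cells with stable TRPC4beta plus mu-opioid receptor expression. Dosing: single dose. Measured by: Fluo4 Ca2+ flux fluorescence. Also added: DAMGO in two steps, submaximal then maximal. Read-out: B score from integrated Fluo4 fluorescence ratio.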
TRPC6 act – mouse TRPC6 channel activators, primary screen, cell-based, HEK293, membrane potential dye. AID 2550, 2010. Short transient receptor potential channel 6 (Mus musculus), Q61143. hit rate 0.13% among 310,000. B-score at 10 µM. HEK293-TRPC6 membrane potential dye fluorescence; stronger effect = higher value;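 active means B-score of the integrated fluorescence ratio above library mean plus 3 SD, and starting fluorescence ratio within library mean plus 5 SD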;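 further: higher score means more depolarization so channel activation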
TRPC4 potent – positive allosteric modulators of TRPC4, primary screen, cell-based, mouse TRPC4beta, HEK293 mu-opioid, Fluo-4 calcium. DAMGO EC20, Fluo-4 Ca2+ flux; stronger effect = higher value. Short transient receptor potential channel 4 (Mus musculus), Q9QUQ5. B-score at 10 µM. hit rate 0.42% among 310,000;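 active means B-score of calcium response area above 5 SD of library B-scores, with initial fluorescence ratio within 5 SD of library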;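 further: B-score of integrated fluorescence ratio over time as area under calcium response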
Yeast superoxide – reduction of superoxide in aged yeast, primary screen, HTS | S. cerevisiae aged cells, superoxide DHE fluorescence; stronger effect = lower value | superoxide response (% of plate mean), % at 10 µM | hit rate 0.18% among 330,000;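 active means superoxide response under a set limit, about three screen SD below normal, cut at about 65% in these data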;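 further: yeast aged for seven days with compound at 30 °C before DHE staining; 100% = average MFI of all compound-treated wells on the plate with controls excluded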
TRPC4 agonist – activators of mouse TRPC4 channel, primary screen, Fluo4 calcium, HEK293 TRPC4beta/mu-opioid cells; Short transient receptor potential channel 4 (Mus musculus), Q9QUQ5; Fluo4 calcium fluorescence; stronger effect = higher value; B-score at 10 µM; hit rate 0.49% among 310,000; AID 2237, 2010;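 active means B-score above 5 SD of library B-scores, and initial fluorescence ratio not above library mean plus 5 SD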;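 further: positive B-score marks a calcium rise read as TRPC4 activation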
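Assay system: HEK293 stable line with TRPC4beta plus mu-opioid receptor; schedule: 45 min room-temperature Fluo4 loading, 110 s read; technique: kinetic Fluo4 calcium fluorescence; evaluation: integrated baseline-normalised fluorescence ratio, converted to per-well B score; controls: buffer (low) and maximal DAMGO (high)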
TRPC4 sel inh 2 – second selectivity test of TRPC6 inhibitors: effect on mouse TRPC4; shares compounds with TRPC6 inhibitor; HEK293 TRPC4/MOR, membrane potential dye fluorescence; channel activated by saturating DAMGO dose; inhibition, % at 10 µM; hit rate 42% among 920; AID 2776;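 active means compounds whose fluorescence signal differed from control wells by over 3 SD, either direction, in both duplicate plates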
TRPC4 spec – mouse TRPC4 modulation by TRPC6 hits, confirmation, selectivity assay for TRPC6 inhibitor project, cell-based, HEK293 TRPC4/mu-opioid, membrane potential dye. membrane potential fluorescence. shares compounds with TRPC6 inhibitor. activity change, negative = inhibition, % at 10 µM. hit rate 61% among 920;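 active means rise or fall in signal beyond 3 SD of buffer-only wells in both replicate plates, either sign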;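 further: integrated kinetic ratio of fluorescence range over baseline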
HEK293 MPD ctr 2-1 – nonspecific membrane potential effects, parental HEK293, confirmation, counter-screen for TRPC6 inhibitor project, cell-based, second counter screen; parental HEK293 membrane potential dye fluorescence; maximal acetylcholine challenge after compound addition; signal change vs control, % at 10 µM; hit rate 31% among 920; shares compounds with TRPC6 inhibitor;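 active means membrane potential signal moving either way by over 3 SD of the maximum-effect control, in both duplicate plates, meaning non-specific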
HEK293 MPD ctr-1 – membrane potential modulation in parental HEK293, confirmation, counter-screen for TRPC6 inhibitor project, cell-based; shares compounds with TRPC6 inhibitor; parental HEK293 membrane potential dye fluorescence; membrane potential signal change, % at 10 µM; hit rate 60% among 920;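 active means membrane potential signal shifting up or down by more than 3 SD of buffer-only wells, on both duplicate plates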
HEK293 MPD ctr-2 – parental HEK293 membrane potential modulation, confirmation, counter-screen for TRPC6 modulator project, cell-based | hit rate 51% among 2,400 | AID 488924, 2010 | membrane potential signal change, % at 10 µM | membrane potential dye fluorescence | shares compounds with TRPC6 inhibitor;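 active means membrane potential signal moves up or down beyond 5 SD from buffer-only wells, on both duplicate plates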
HEK293 MPD ctr 2-2 – parental HEK293 nonspecific activity of TRPC6 modulators, second screen. shares compounds with TRPC6 inhibitor. membrane potential dye fluorescence; after compound, maximal acetylcholine stimulation. inhibition, % at 10 µM. hit rate 14% among 2,400;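 active means membrane potential signal drops by more than 5 SD from the mean control signal, in both duplicate plates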;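 further: plate controls were acetylcholine ECmax control wells for no effect and buffer only wells for full effect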
TRPC4/MOR mod – TRPC4 modulation by TRPC6 hit compounds, confirmation, selectivity assay for TRPC6 modulator project, cell-based, HEK293 TRPC4/mu-opioid, membrane potential dye, mouse; shares compounds with TRPC6 inhibitor; AID 488927, 2010; hit rate 69% among 2,400; percent change from control (negative = decrease, positive = increase), % at 10 µM; membrane potential fluorescence;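 active means membrane potential signal moved up or down beyond 5 SD of buffer control wells, in both duplicate plates, actives on both sides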;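 further: plate controls were assay buffer wells for no effect and DAMGO maximal-effect wells for full effect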
TRPC4 ctr inh 2 – mouse TRPC4 off-target activity of TRPC6 modulators, second screen | shares compounds with TRPC6 inhibitor | HEK293 TRPC4/mu-opioid, membrane potential dye fluorescence; stimulated with maximal-effect DAMGO | inhibition, % at 10 µM | hit rate 55% among 2,400;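 active means drop in membrane potential signal beyond 5 SD of the control wells in both duplicate plates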;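 further: TRPC4 counter screen for TRPC6 hits run under conditions tuned for TRPC6 not TRPC4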
TRPC6 block conf – mouse TRPC6 channel inhibitors, confirmation, HEK293 cells, membrane potential dye, duplicate; inhibition, % at 10 µM; ACh-evoked depolarization; AID 488960, 2010; shares compounds with TRPC6 inhibitor; hit rate 43% among 3,300;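 active means fluorescence ratio falls more than 5 SD below the full-stimulation control mean, in both duplicate runs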;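 further: integrated fluorescence ratio of peak minus minimum over baseline after agonist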
TRPC6 act confirm – mouse TRPC6 channel activators, confirmation, HEK293 cells, membrane potential dye, duplicate | shares compounds with TRPC6 inhibitor | HEK293-TRPC6 membrane potential dye fluorescence, FDSS | activation, % at 10 µM | hit rate 11% among 2,800;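 active means ratio signal rise beyond 5 SD above unstimulated control wells' mean, seen in both duplicate runs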;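 further: plate controls were buffer EC0 wells for no effect and acetylcholine ECmax response for full effect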
* = called active by the depositor; i = inactive; . = no result given; ! = repeats disagree. A selection: hits, their analogues and other compounds. The true share with any hit is near 2.3%.

SMILES	TRPC6 inhibitor	TRPC4 block	TRPC6 act	TRPC4 potent	Yeast superoxide	TRPC4 agonist	HEK293 MPD ctr-2	HEK293 MPD ctr 2-2	TRPC4/MOR mod	TRPC4 ctr inh 2	TRPC6 block conf	TRPC6 act confirm	others
CC(=O)Nc1ccc(S(=O)(=O)N2CCCCC2C(=O)O)cc1 (stereo not given)	i	i	i	i	107.3	i	.	.	.	.	.	.
COc1ccc2cc(C(=O)N/N=C/c3sc4ccccc4c3O)ccc2c1	i	i	72.4*	i	103.3	i	138.5%*	108.5%*	261.0%*	i	.	38.5%*
CCSCc1nnc(SCC(=O)Nc2cc(F)ccc2C)n1C	i	i	i	i	101.1	i	.	.	.	.	.	.
CN(C)CCCNc1oc(-c2cccc(Cl)c2)nc1C#N	-6.85*	i	i	i	106.3	i	.	.	.	.	i	i	TRPC4 sel inh 2=i;TRPC4 spec=i;HEK293 MPD ctr 2-1=i;HEK293 MPD ctr-1=i
CC(C)(C)Nc1c2ccccc2nc2ccccc12	-8.9*	i	i	i	110.1	i	-201.5%*	i	-34.0%*	87.0%*	53.0%*	i
O=C(NNS(=O)(=O)c1ccc2ccccc2c1)C1CCN(Cc2ccccc2)CC1	-18*	i	i	i	96.1	i	.	.	.	.	82.9%*	.	TRPC4 sel inh 2=i;TRPC4 spec=4.8%*;HEK293 MPD ctr 2-1=0.0%*;HEK293 MPD ctr-1=5.2%*
O=C(NCCc1ccco1)C(=O)NCC1OCCCN1S(=O)(=O)c1ccccc1 (stereo not given)	i	i	i	i	97.0	i	.	.	.	.	.	.
C[n+]1ccccc1/C=C/c1ccc(F)c(F)c1	-7.21*	i	i	i	98.0	i	.	.	.	.	80.3%*	i	TRPC4 sel inh 2=i;TRPC4 spec=-33.6%*;HEK293 MPD ctr 2-1=33.5%*;HEK293 MPD ctr-1=-595.5%*
O=C1/C(=C/c2cccc(O)c2)SC(=S)N1CC1CCCO1 (stereo not given)	i	i	i	i	79.1	i	.	.	.	.	.	.
S=C1N(c2ccccc2)C(c2ccc(Cl)cc2)N2CCCN12 (stereo not given)	-8.74*	i	i	i	82.5	i	.	.	.	.	67.9%*	i	TRPC4 sel inh 2=i;TRPC4 spec=i;HEK293 MPD ctr 2-1=30.0%*;HEK293 MPD ctr-1=i
CCC(Sc1ccc2nnc(-c3cccnc3)n2n1)C(=O)OC (stereo not given)	i	i	i	i	94.4	i	.	.	.	.	.	.
Cc1ccc(CNc2ccc3c(c2)OCO3)c(C)c1	i	i	i	i	106.8	i	.	.	.	.	.	.
COCc1[nH]nc2c1C(c1c(F)cccc1Cl)C(C#N)=C(N)O2 (stereo not given)	-5.59*	i	i	i	101.7	i	i	i	i	i	i	i
CCOc1ccc(-n2c(-c3ccc(Cl)cc3)c[n+]3c2SCC3)cc1	-7.35*	-6*	i	i	101.3	i	-71.0%*	80.0%*	i	35.5%*	42.5%*	i
COc1ccccc1Nc1ncnc2c1c(C)c(C)n2CCCN(C)C	-5.19*	i	i	i	82.4	i	-101.0%*	i	-23.0%*	74.0%*	54.5%*	i
O=[N+]([O-])c1cccc(/C=N/NC2=NCCCCC2)c1	-5.08*	i	i	i	125.6	i	-80.5%*	i	-15.0%*	39.0%*	i	i
COc1cc(NC(=S)NCCc2c[nH]c3ccccc23)c(OC)cc1Cl	i	i	i	i	114.8	i	.	.	.	.	.	.
CCN(CC)c1cc(C)c2cc(NC(=O)CNC(C)=O)ccc2n1	-5.65*	i	i	i	89.0	i	-161.0%*	59.0%*	-27.5%*	38.0%*	i	i
CC(C)(C)c1ccc(S(=O)(=O)N2CCC(N3CCCCC3)CC2)cc1	i	i	19.7*	i	91.6	i	238.0%*	i	41.0%*	36.0%*	i	122.0%*
Cc1noc(C)c1CSCC(=O)OCC(=O)Nc1sccc1C#N	i	i	i	i	101.9	i	.	.	.	.	.	.
COc1ccccc1-n1c(C)nnc1SCC(=O)Nc1cccc(C(C)=O)c1	i	i	i	i	99.8	i	.	.	.	.	.	.
CCN(CC)S(=O)(=O)c1cccc(C(=O)NCC2CCCCC2)c1	i	i	i	i	89.9	i	.	.	.	.	.	.
